From PubChem
Hits are enriched below; roughly 2.2% of the tested compounds scored in any of these assays.
NR2E3 ag-1: human photoreceptor-specific nuclear receptor agonism; AID 602229; 0.35% of 360,000 active; CHO-S Gal4-NCOR/VP16-NR2E3 two-hybrid, luciferase; Q9Y5X4; inhibition of corepressor binding, % at 3.98 µM;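 active = inhibition above the mean of all tested compounds plus 3 SD, cut at about 70% in these data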;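 also: 0% = DMSO with NR2E3 transfected cells and 100% = cells lacking NR2E3 construct; higher means lower luciferase signal from less NR2E3 corepressor binding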
Env fusion inh: blocks HIV Env-driven cell-cell fusion; HeLa-JRFL Env/CEM21 cell fusion, luciferase; inhibition, % at 12.3 µM; 1.1% of 360,000 active; AID 651610;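 active = mean replicate inhibition score of at least 50 and every replicate individually at or above 50; inconclusive = only one of the two criteria met; inactive = mean below 50 and not all replicates reaching 50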;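 also: 0% = plate neutral controls and 100% = maraviroc near 300 nM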
V-ATPase pH: alters yeast V-ATPase proton transport | S. cerevisiae, pHLuorin cytosolic pH fluorescence | response, % at 10 µM | 0.37% of 350,000 active | AID 504577; in the data active = response mostly above about 7.3%, no sharp cut-off; inactive = mostly below about 5.4%; also: actives read high
GalR3 antag: human GalR3 antagonism. O60755. HEK293 GalR3-CNG cAMP membrane potential fluorescence; galR3 body fused to GalR1 C-terminus. inhibition, % at 3 µM. 0.44% of 360,000 active. AID 651719;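 active = inhibition above the screen-wide average plus 3 SD, cut at about 13% in these data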;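 also: forskolin and galanin both at EC90 stimulate the cells; cAMP rise reported by CNG channel membrane potential dye signal; 0% = forskolin plus galanin with DMSO and 100% = forskolin alone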
Target sequence (O60755 1-299 limits assumed): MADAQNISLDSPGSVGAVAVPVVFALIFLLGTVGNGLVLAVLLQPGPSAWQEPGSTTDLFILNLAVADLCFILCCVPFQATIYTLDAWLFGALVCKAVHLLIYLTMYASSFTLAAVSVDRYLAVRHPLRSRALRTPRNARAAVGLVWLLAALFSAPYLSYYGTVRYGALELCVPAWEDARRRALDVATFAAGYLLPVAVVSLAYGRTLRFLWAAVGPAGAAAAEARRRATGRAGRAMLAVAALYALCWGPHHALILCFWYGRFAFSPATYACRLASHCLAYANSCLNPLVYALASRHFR
FXN GAA850 act: activators of GAA850 frataxin (FXN) promoter; HEK293 lucGAA850 FXN promoter luciferase reporter, 24 h; percent of 10 µM SAHA response; activation, % at 6 µM; 0.56% of 360,000 active; AID 540364;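 active = activation above the average of all compounds screened plus 3 SD, cutoff fixed separately per campaign, cut at about 7.5% in these data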;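 also: 0% = DMSO wells and 100% = 10 µM SAHA wells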
NR2E3 ag-2: agonists of human nuclear receptor NR2E3. Q9Y5X4. GST-NR2E3/biotin-RetCOR TR-FRET, 1536-well. inhibition of corepressor binding, % at 4.78 µM. 0.12% of 320,000 active. AID 2300;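 active = percent inhibition above the cutoff of mean plus 3 SD of all tested compounds, set per screening campaign, cut at about 20% in these data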;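 also: 0% = DMSO wells and 100% = biotin wells as full block of FRET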
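System: GST-NR2E3 and biotin-RetCOR proteins; probe or stimulus: 7 nM biotin-RetCOR; doses: compound at 4.8 µM, single dose; schedule: Compound–protein incubation for 5 h at 4 °C; detection: time-resolved FRET; read-out: percent inhibition; controls: biotin wells as high control, 0.6% DMSO wells as low control; format: 1536-well plates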
GAA30 counter: GAA30 FXN promoter activation counter-screen; 66% of 1,900 active; shares compounds with FXN GAA850 act; activation, % at 6 µM; HEK293 lucGAA30 FXN promoter luciferase, 24 h; DMSO = 0%, 5 µM ipriflavone = 100%;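 active = mean activation above the mean of solvent-only control wells plus 3 SD, cut at about 22% in these data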;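 also: counterscreen of GAA850 promoter hits where activity marks nonselective or luminescence artifacts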
GAA850 confirm: confirmation of GAA850 frataxin (FXN) promoter activators | shares compounds with FXN GAA850 act | HEK293 lucGAA850 FXN promoter luciferase reporter, 24 h; 100% = activation by SAHA | activation, % at 6 µM | 86% of 1,900 active | AID 588351;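 active = mean activation above a set limit taken from the primary screen, cut at about 8% in these data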;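 also: 0% = DMSO wells and 100% = 10 µM SAHA wells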
* marks the source's active call; other numbers are inactive results; ? = inconclusive; . = no result shown; [ ] = another dose, or the depositor's remark.

SMILES	NR2E3 ag-1	Env fusion inh	V-ATPase pH	GalR3 antag	FXN GAA850 act	NR2E3 ag-2	GAA30 counter	GAA850 confirm
COc1cccc(S(=O)(=O)N[C@H]2CC[C@@H](CCn3cc(-c4ccc(F)cc4)nn3)O[C@H]2CO)c1	.	15[16.7 µM]	.	.	.	.	.	.
O=C(N[C@H]1CC[C@H](CC(=O)N2CCCCC2)O[C@H]1CO)c1ccc2c(c1)OCO2	.	-6[16.7 µM]	.	.	.	.	.	.
COc1ccccc1C(=O)C1Nc2ccccc2-c2nnc(SC)nc2O1 (stereo not given)	-35	-142	0	-4	8.8*	0	16	5
Cc1cccc(Nc2nc(-c3cccs3)cs2)n1	-136	.	-2	-4	7.7*	1	115*	41*
C#CCNC(=O)C[C@H]1C[C@@]2(C(=O)OC)C(=C[C@H](C(C)(C)C)O[C@@H]2C)N(CCC2=CCCCC2)C1=O	.	54	.	-7	.	.	.	.
COCCOC(=O)C1=C(C)NC(=O)NC1c1ccc(OC(=O)c2ccco2)c(OC)c1 (stereo not given)	13	.	3	-2	13*	0	33*	10*
CCC(O)(CC)C(=O)NN(C(=O)Nc1csc2c1CCCC2)c1ccccc1	3	62*	1	2	9.4*	2	7	3
COc1ccccc1NC(=O)c1sc2ncn(CC(=O)Nc3ccccc3)c(=O)c2c1C	28	27	-3	-7	13*	2	-4	0
C[C@@H]1CN([C@H](C)CO)C(=O)Cc2cc(NC(=O)Cc3ccccc3)ccc2O[C@H]1CN(C)C(=O)Nc1ccc(C(F)(F)F)cc1	.	-20[16.7 µM]	.	.	.	.	.	.
COc1ccc2[nH]c(=O)c(CN(Cc3nnnn3Cc3ccc(F)cc3)CC3CCCO3)cc2c1 (stereo not given)	-6	.	-3	-2	2	10	.	.
COc1cccc(NC(=O)N[C@@H]2C=C[C@H](CC(=O)Nc3ccccc3)O[C@H]2CO)c1	.	-15[16.7 µM]	.	.	.	.	.	.
Cc1ccsc1/C=N/Nc1ncnc2nc[nH]c12	-67	-19	-3	-4	13*	-7	129*	48*
CCC(C)NC(=O)c1cnn2c(C)c3c(nc12)CCCC3 (stereo not given)	-3	3	.	8	7.8*	2	18	9.6*
Cc1nn2cc(-c3ccc(Cl)cc3)cnc2c1Cl	-41	-66	-1	0	7.7*	1	119*	37*
C[C@@]12C(=O)N(c3cccc(F)c3)C(=O)N1[C@H](c1ccc(Cl)cc1)[C@@H]1C(=O)N(C3CCCCC3)C(=O)[C@@H]12	2	1	-1	-9	11*	3	8	5
CC12CN3CC(C)(CN(C1)C3c1ccc3c(c1)OCO3)C2=O (stereo not given)	-2	.	-4	1	-2	.	.	.
CC(C)c1ccc(OCC(=O)N2CCCCCC2)c(Br)c1	-102	-4	-3	-4	7.8*	1	86*	29*
C[C@@H]1CN([C@H](C)CO)S(=O)(=O)c2ccc(C#Cc3ccncc3)cc2O[C@H]1CN(C)C	.	-20[16.7 µM]	.	.	.	.	.	.
CCS(=O)(=O)Nc1cc(-c2nc3cccnc3s2)ccc1C	-73	.	5	.	7.9*	3	117*	34*
c1cncc(CNc2ncnc3sccc23)c1	3	29	1	0	-1	0	.	.
O=C(O)[C@@H]1[C@@H](CO)[C@@H]2Cn3c(ccc(-c4ccccc4)c3=O)[C@@H]2N1Cc1ccccc1F	.	0[16.7 µM]	.	.	.	.	.	.
CCOC(=O)CSc1nc(N)c(C#N)cc1C#N	-32	-12	-2	-6	11*	4	52*	30*
COCC#Cc1cnc2c(c1)C(=O)N([C@H](C)CO)C[C@H](C)[C@H](CN(C)C(=O)Nc1ccccc1F)O2	.	-4[16.7 µM]	.	.	.	.	.	.
COc1ccc(NC(=O)C2(C)CCN2CCOc2ccccc2)cc1OC (stereo not given)	26	0	.	-4	3	.	.	.
CCCNC(=O)N(C)C[C@@H]1Oc2ncc(-c3ccc(OC)cc3)cc2C(=O)N([C@@H](C)CO)C[C@@H]1C	.	21[16.7 µM]	.	.	.	.	.	.
SMILES	NR2E3 ag-1	Env fusion inh	V-ATPase pH	GalR3 antag	FXN GAA850 act	NR2E3 ag-2	GAA30 counter	GAA850 confirm
COCC#Cc1cnc2c(c1)C(=O)N([C@@H](C)CO)C[C@H](C)[C@@H](CN(C)C(=O)c1cccc(F)c1)O2	.	14[16.7 µM]	.	.	.	.	.	.
COc1cccc(-c2nnc(SCC(=O)N3CCOCC3)o2)c1	-28	.	2	2	2	0	.	.
COC(=O)c1sccc1NC(=O)COc1ccccc1Cl	-72	-9	-1	-5	7.9*	4	81*	29*
C[C@@H]1CN([C@@H](C)CO)C(=O)c2cccc(NC(=O)C3CCOCC3)c2O[C@@H]1CN(C)Cc1ccncc1	.	-6[16.7 µM]	.	.	.	.	.	.
C/C(=N\OCc1ccc(C#N)cc1)c1ccccc1	-14	-85	2	-6	0	1	.	.
Oc1ccc(Nc2ncnc3c2oc2ccccc23)cc1	-46	1	34	-9	12*	-2	143*	40*
N/C(=N\OC(=O)COc1ccc2ccccc2c1Br)c1ccccn1	-189	-36	2	-8	4	8	.	.
Cc1ccc(NC(=O)Nc2ccc(Cl)cn2)cc1	-135	-43	-5	-4	8.2*	.	94*	32*
COCCNC(=O)C[C@H]1C[C@@H]2c3cc(NC(=O)CN(C)C)ccc3O[C@@H]2[C@@H](CO)O1	.	18[16.7 µM]	.	.	.	.	.	.
O=C(CCS(=O)(=O)c1ccccc1)Nc1nc(-c2cccs2)cs1	0	28	2	.	8.8*	6	-9	9.8*
C[C@H](CO)N1C[C@H](C)[C@H](CN(C)S(=O)(=O)c2ccccc2)Oc2ccc(N(C)C)cc2C1=O	.	-2[16.7 µM]	.	.	.	.	.	.
COc1ccc(NC(=O)Cn2ncc(Cl)c(Cl)c2=O)cc1S(=O)(=O)N1CCOCC1	-8	-46	3	-2	7.8*	0	-27	16*
CCN(CC(=O)Nc1c(F)cccc1F)C(=O)CCCN1C(=O)c2cccc3cccc(c23)C1=O	17	-7	0	-4	0	.	.	.
O=Cc1ccc(OCC(=O)NC(=O)NC2CCCCC2)cc1	-45	-158	-1	-2	-2	0	.	.
